The values that follow come from ChEMBL document CHEMBL1240415, “Design, synthesis and antimicrobial activities of some new quinoline derivatives carrying 1,2,3-triazole moiety” (2010).

What all share (type): functional
Assay [1] has as its system Trichophyton mentagrophytes. Nature of the assay: Antifungal activity against recultured Trichophyton mentagrophytes after 3 to 4 days by serial plate dilution method. As to conditions: for MIC: Trichophyton mentagrophytes. In a few lines: (§1)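 Sabouraud agar made from peptone, glucose and agar in water, pH 5.7. Fungal spores suspended in normal saline and used to lawn the plates, which were dried 1 h at 37 °C. Wells punched and compounds added in DMSO, with a DMSO solvent control. Triplicate plates held at 37 °C for 3–4 days. Read-out is inhibition zone diameter.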

In a further assay the test system is Candida albicans. Nature of the assay: Antifungal activity against Candida albicans after 3 to 4 days by serial plate dilution method. As to conditions: for MIC: Candida albicans. An outline of the steps:
as §1

In another assay the test system is Aspergillus fumigatus. As to the kind of experiment: Antifungal activity against Aspergillus fumigatus NCIM 902 after 3 to 4 days by serial plate dilution method. Particulars: for MIC: Aspergillus fumigatus, NCIM 902. An outline of the steps:
as §1

For a further assay, the system named is Klebsiella pneumoniae. As to the kind of experiment: Antibacterial activity against recultured Klebsiella pneumoniae after 3 to 4 days by serial plate dilution method. Particulars: for MIC: Klebsiella pneumoniae. In a few lines:
(§2)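 Serial dilutions in Mueller-Hinton broth in tubes, pH adjusted to 5.0 with phosphate buffer. Inoculated with a standardized bacterial suspension and incubated 16–18 h at 37 °C. MIC is the lowest concentration with no visible growth, tested over 6.25–100 µg/mL. Zones come from an agar well diffusion assay: compounds in DMSO are added to wells in seeded agar, DMSO control, triplicate plates, 37 °C for 3–4 days, inhibition zone diameter in mm.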

The subject of the next assay is Aspergillus flavus. Nature of the assay: Antifungal activity against Aspergillus flavus NCIM 524 after 3 to 4 days by serial plate dilution method. Particulars: for MIC: Aspergillus flavus, NCIM 524. An outline of the steps:
as §1

The subject of another assay is Talaromyces marneffei. Nature of the assay: Antifungal activity against recultured Penicillium marneffei after 3 to 4 days by serial plate dilution method. Particulars: for MIC: Talaromyces marneffei. In a few lines:
as §1

Another assay relates to Escherichia coli. Nature of the assay: Antibacterial activity against Escherichia coli ATTC 25922 after 3 to 4 days by serial plate dilution method. Particulars: for MIC: Escherichia coli, ATTC 25922. In a few lines: as §2
In the next assay the test system is Streptococcus pyogenes. As to the kind of experiment: Antibacterial activity against Streptococcus pyogenes after 3 to 4 days by serial plate dilution method. As to conditions: for MIC: Streptococcus pyogenes. In a few lines:
as §2

The test system of the next assay is Staphylococcus aureus. Nature of the assay: Antibacterial activity against Staphylococcus aureus ATTC 25923 after 3 to 4 days by serial plate dilution method. Particulars: for MIC: Staphylococcus aureus, ATTC 25923. In a few lines: as §2
The subject of the next assay is Pseudomonas aeruginosa. Nature of the assay: Antibacterial activity against Pseudomonas aeruginosa ATCC 27853 after 3 to 4 days by serial plate dilution method. Particulars: for MIC: Pseudomonas aeruginosa, ATCC 27853. In a few lines:
as §2

In brackets after ≈: the same amount, converted by molar mass.

In general, MIC refers to the lowest concentration that inhibits growth of the organism. Read a low MIC as greater potency.

Turning to `COc1ccc2nc(C)cc(-n3cc(CN4CCOCC4)nn3)c2c1`, the “diameter of the inhibition zone (DIZ)” value is 12 mm in assay [1]; 14 mm in the assay on Candida albicans; 18 mm in the assay with Aspergillus fumigatus; 14 mm with Klebsiella pneumoniae; 16 mm in the assay with Aspergillus flavus; 12 mm in the assay on Talaromyces marneffei. Moreover, the “diameter of the inhibition zone (DIZ)” value in the assay on Escherichia coli came to 16 mm; in the assay on Streptococcus pyogenes, 16 mm; in the assay on Staphylococcus aureus it was 16 mm; with Pseudomonas aeruginosa, 14 mm. Moreover, the MIC (in assay [1]; in the assay on Candida albicans; against Aspergillus fumigatus; against Klebsiella pneumoniae; in the assay with Aspergillus flavus; in the assay on Talaromyces marneffei) was 6.25 µg/mL (≈ 18.4 µM) in each case. For the same compound, the MIC with Escherichia coli, in the assay on Streptococcus pyogenes, in the assay with Staphylococcus aureus and in the assay with Pseudomonas aeruginosa was 6.25 µg/mL (≈ 18.4 µM) in each case.
For the compound `COc1ccc2nc(C)cc(-n3cc(CNC4CCCC4)nn3)c2c1`, the “diameter of the inhibition zone (DIZ)” value in assay [1] worked out at 10 mm; in the assay on Candida albicans, 10 mm; with Aspergillus fumigatus, 14 mm; in the assay on Klebsiella pneumoniae, 14 mm; with Aspergillus flavus it was 10 mm; in the assay on Talaromyces marneffei, 10 mm. The “diameter of the inhibition zone (DIZ)” value with Escherichia coli, in the assay with Streptococcus pyogenes, in the assay on Staphylococcus aureus and in the assay on Pseudomonas aeruginosa was 12 mm each time. The MIC (in assay [1]; in the assay with Candida albicans; against Aspergillus fumigatus; with Klebsiella pneumoniae; in the assay with Aspergillus flavus; in the assay on Talaromyces marneffei) was 6.25 µg/mL (≈ 18.5 µM) in each case. Further, the MIC against Escherichia coli, against Streptococcus pyogenes, in the assay on Staphylococcus aureus and against Pseudomonas aeruginosa was 6.25 µg/mL (≈ 18.5 µM) in each case.
As for `COc1ccc(N2CCN(Cc3cn(-c4cc(C)nc5ccc(OC)cc45)nn3)CC2)cc1`, the “diameter of the inhibition zone (DIZ)” value in assay [1] is 16 mm; in the assay with Candida albicans, 14 mm; in the assay with Aspergillus fumigatus, 16 mm; in the assay on Klebsiella pneumoniae, 16 mm; with Aspergillus flavus it was 14 mm; in the assay with Talaromyces marneffei, 18 mm. For the same compound, the “diameter of the inhibition zone (DIZ)” value in the assay with Escherichia coli came out at 20 mm; with Streptococcus pyogenes it was 14 mm; with Staphylococcus aureus it was 16 mm; in the assay on Pseudomonas aeruginosa it was 14 mm. Besides, the MIC (in assay [1]; with Candida albicans; in the assay with Aspergillus fumigatus; with Klebsiella pneumoniae; in the assay on Aspergillus flavus; in the assay on Talaromyces marneffei) was 6.25 µg/mL (≈ 14.1 µM) throughout. The MIC with Escherichia coli, in the assay with Streptococcus pyogenes, in the assay with Staphylococcus aureus and with Pseudomonas aeruginosa was 6.25 µg/mL (≈ 14.1 µM) in each case.
Turning to `COc1ccc2nc(C)cc(-n3cc(CN4CCN(c5ccccc5F)CC4)nn3)c2c1`, the “diameter of the inhibition zone (DIZ)” value in [1] came to 10 mm; in the assay on Candida albicans it was 10 mm; in the assay with Aspergillus fumigatus, 12 mm; in the assay with Klebsiella pneumoniae, 10 mm; in the assay on Aspergillus flavus it was 10 mm; with Talaromyces marneffei, 12 mm. Further, the “diameter of the inhibition zone (DIZ)” value in the assay with Escherichia coli was found to be 10 mm; in the assay with Streptococcus pyogenes it was 14 mm; with Staphylococcus aureus, 10 mm; in the assay with Pseudomonas aeruginosa it was 10 mm. Moreover, the MIC (in assay [1]; against Candida albicans; in the assay on Aspergillus fumigatus; against Klebsiella pneumoniae; in the assay on Aspergillus flavus; with Talaromyces marneffei) was 6.25 µg/mL (≈ 14.5 µM) in each case. Also, the MIC was 12.5 µg/mL (≈ 28.9 µM) with Escherichia coli, 6.25 µg/mL (≈ 14.5 µM) with Streptococcus pyogenes, 12.5 µg/mL (≈ 28.9 µM) against Staphylococcus aureus and 6.25 µg/mL (≈ 14.5 µM) in the assay on Pseudomonas aeruginosa.
Consider `COc1ccc2nc(C)cc(-n3cc(CNC4CC4)nn3)c2c1`, for which the “diameter of the inhibition zone (DIZ)” value in [1] turned out to be 15 mm; with Candida albicans it was 13 mm; in the assay with Aspergillus fumigatus, 18 mm; with Klebsiella pneumoniae it was 18 mm; in the assay with Aspergillus flavus it was 14 mm; in the assay with Talaromyces marneffei, 18 mm. For the same compound, the “diameter of the inhibition zone (DIZ)” value in the assay with Escherichia coli was found to be 16 mm; in the assay with Streptococcus pyogenes it was 12 mm; in the assay with Staphylococcus aureus, 16 mm; in the assay on Pseudomonas aeruginosa, 12 mm. The MIC (in assay [1]; in the assay with Candida albicans; in the assay on Aspergillus fumigatus; against Klebsiella pneumoniae; with Aspergillus flavus; in the assay on Talaromyces marneffei) was 6.25 µg/mL (≈ 20.2 µM) each time. Also, the MIC against Escherichia coli, against Streptococcus pyogenes, in the assay with Staphylococcus aureus and with Pseudomonas aeruginosa was 6.25 µg/mL (≈ 20.2 µM) throughout.
Turning to `COc1ccc2nc(C)cc(-n3cc(CN(C)C4CCCCC4)nn3)c2c1`, the “diameter of the inhibition zone (DIZ)” value (in assay [1]; with Candida albicans; with Aspergillus fumigatus; in the assay with Klebsiella pneumoniae; in the assay with Aspergillus flavus; in the assay on Talaromyces marneffei) was below 10 mm throughout. Also, the “diameter of the inhibition zone (DIZ)” value in the assay on Escherichia coli, in the assay with Streptococcus pyogenes, with Staphylococcus aureus and with Pseudomonas aeruginosa was below 10 mm each time. Besides, the MIC (in [1]; in the assay with Candida albicans; against Aspergillus fumigatus; in the assay with Klebsiella pneumoniae; in the assay on Aspergillus flavus; in the assay with Talaromyces marneffei) was 50 µg/mL (≈ 137 µM) in each case. Also, the MIC in the assay on Escherichia coli, in the assay on Streptococcus pyogenes, against Staphylococcus aureus and against Pseudomonas aeruginosa was 50 µg/mL (≈ 137 µM) each time.
Consider `CCC(C)NCc1cn(-c2cc(C)nc3ccc(OC)cc23)nn1` (stereo not given), for which the “diameter of the inhibition zone (DIZ)” value is given as below 10 mm in assay [1]; 11 mm in the assay on Candida albicans; below 10 mm with Aspergillus fumigatus; 11 mm in the assay with Klebsiella pneumoniae; 11 mm in the assay on Aspergillus flavus; 10 mm in the assay on Talaromyces marneffei. In addition, the “diameter of the inhibition zone (DIZ)” value stood at 14 mm in the assay on Escherichia coli, 12 mm with Streptococcus pyogenes, 10 mm in the assay on Staphylococcus aureus and 10 mm with Pseudomonas aeruginosa. In addition, the MIC in [1] was 25 µg/mL (≈ 76.8 µM); in the assay with Candida albicans it was 12.5 µg/mL (≈ 38.4 µM); against Aspergillus fumigatus, 25 µg/mL (≈ 76.8 µM); with Klebsiella pneumoniae, 12.5 µg/mL (≈ 38.4 µM); against Aspergillus flavus, 12.5 µg/mL (≈ 38.4 µM); in the assay on Talaromyces marneffei, 12.5 µg/mL (≈ 38.4 µM). Also, the MIC with Escherichia coli was found to be 6.25 µg/mL (≈ 19.2 µM); against Streptococcus pyogenes, 12.5 µg/mL (≈ 38.4 µM); against Staphylococcus aureus, 12.5 µg/mL (≈ 38.4 µM); against Pseudomonas aeruginosa it was 12.5 µg/mL (≈ 38.4 µM).
`COc1ccc2nc(C)cc(-n3cc(CN4CCCCC4)nn3)c2c1`: the “diameter of the inhibition zone (DIZ)” value in assay [1] is recorded as 10 mm; in the assay with Candida albicans it was 10 mm; in the assay on Aspergillus fumigatus, 10 mm; in the assay on Klebsiella pneumoniae, below 10 mm; with Aspergillus flavus, 10 mm; in the assay with Talaromyces marneffei, 12 mm. Moreover, the “diameter of the inhibition zone (DIZ)” value in the assay with Escherichia coli is recorded as 10 mm; in the assay on Streptococcus pyogenes, 10 mm; in the assay with Staphylococcus aureus, below 10 mm; with Pseudomonas aeruginosa, below 10 mm. For the same compound, the MIC came to 12.5 µg/mL (≈ 37 µM) in [1]; 12.5 µg/mL (≈ 37 µM) in the assay with Candida albicans; 12.5 µg/mL (≈ 37 µM) in the assay on Aspergillus fumigatus; 50 µg/mL (≈ 148 µM) with Klebsiella pneumoniae; 12.5 µg/mL (≈ 37 µM) in the assay on Aspergillus flavus; 12.5 µg/mL (≈ 37 µM) in the assay on Talaromyces marneffei. Besides, the MIC was 12.5 µg/mL (≈ 37 µM) with Escherichia coli, 12.5 µg/mL (≈ 37 µM) against Streptococcus pyogenes, 50 µg/mL (≈ 148 µM) against Staphylococcus aureus and 50 µg/mL (≈ 148 µM) against Pseudomonas aeruginosa.
Turning to `COc1ccc2nc(C)cc(-n3cc(CN4CCN(C5CCCCC5)CC4)nn3)c2c1`, the “diameter of the inhibition zone (DIZ)” value in assay [1] is given as below 10 mm; in the assay with Candida albicans, below 10 mm; in the assay with Aspergillus fumigatus it was below 10 mm; with Klebsiella pneumoniae it was 10 mm; with Aspergillus flavus, below 10 mm; in the assay with Talaromyces marneffei, below 10 mm. The “diameter of the inhibition zone (DIZ)” value in the assay with Escherichia coli, in the assay on Streptococcus pyogenes, in the assay with Staphylococcus aureus and in the assay with Pseudomonas aeruginosa was 10 mm throughout. The MIC in assay [1] was found to be 50 µg/mL (≈ 119 µM); in the assay with Candida albicans, 50 µg/mL (≈ 119 µM); in the assay with Aspergillus fumigatus it was 50 µg/mL (≈ 119 µM); in the assay with Klebsiella pneumoniae it was 12.5 µg/mL (≈ 29.7 µM); against Aspergillus flavus, 50 µg/mL (≈ 119 µM); against Talaromyces marneffei, 50 µg/mL (≈ 119 µM). Besides, the MIC in the assay with Escherichia coli, against Streptococcus pyogenes, against Staphylococcus aureus and against Pseudomonas aeruginosa was 12.5 µg/mL (≈ 29.7 µM) in each case.
